Data as given in ChEMBL document CHEMBL3616456, “Potential of aryl-urea-benzofuranylthiazoles hybrids as multitasking agents in Alzheimer's disease” (Eur J Med Chem, 2015).
pIC50: −log10 of the molar value.

What was measured:
Acetylcholinesterase = Acetylcholinesterase (Electrophorus electricus, UniProt O42275); assay: Inhibition of electric eel acetylcholinesterase using acetylthiocholine iodide as substrate preincubated for 15 mins followed by substrate addition by Ellman's method
Cholinesterase = Cholinesterase (Equus caballus, UniProt P81908); assay: Inhibition of horse serum butyrylcholinesterase using butyrylthiocholine iodide as substrate preincubated for 15 mins followed by substrate addition by Ellman's method
Chain of Cholinesterase (P81908 whole entry): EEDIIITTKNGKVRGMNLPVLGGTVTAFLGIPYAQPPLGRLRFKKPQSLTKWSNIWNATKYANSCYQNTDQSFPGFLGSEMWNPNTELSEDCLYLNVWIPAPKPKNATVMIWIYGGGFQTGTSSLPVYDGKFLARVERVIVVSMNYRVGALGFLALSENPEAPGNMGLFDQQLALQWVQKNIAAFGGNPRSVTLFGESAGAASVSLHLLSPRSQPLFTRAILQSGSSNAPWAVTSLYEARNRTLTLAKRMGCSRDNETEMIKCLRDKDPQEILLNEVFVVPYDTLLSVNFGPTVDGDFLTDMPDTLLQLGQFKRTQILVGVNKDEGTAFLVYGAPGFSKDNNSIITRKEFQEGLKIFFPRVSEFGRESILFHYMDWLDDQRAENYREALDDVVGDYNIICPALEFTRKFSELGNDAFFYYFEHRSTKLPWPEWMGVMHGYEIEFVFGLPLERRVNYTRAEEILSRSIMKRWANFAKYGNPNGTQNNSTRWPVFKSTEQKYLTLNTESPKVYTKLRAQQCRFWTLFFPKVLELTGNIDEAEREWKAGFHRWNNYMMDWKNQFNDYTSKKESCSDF
How it was run: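 Enzyme in 100 mM phosphate buffer pH 8.0 with sample (n-propanol as solvent and control) preincubated 15 min at 25°C. Reaction started with butyrylthiocholine iodide (0.79 mM solution) plus DTNB. Thiolate-DTNB yellow product followed at 412 nm. IC50 taken from inhibition (%) curves at five concentrations: 12.5, 25, 50, 100 and 200 µM.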

[1] = Antioxidant activity assessed as ABTS cation radical scavenging activity measured after 6 mins
[2] = Antioxidant activity assessed as cupric reducing antioxidant capacity measured after 1 hr; type: physicochemical
[3] = Selectivity index, ratio of IC50 for horse serum butyrylcholinesterase to IC50 for electric eel acetylcholinesterase
[4] = molecular target: Cholinesterase (Equus caballus) (UniProt P81908); assay: Potency index, ratio of galanthamine IC50 to compound IC50 for horse serum butyrylcholinesterase
Chain of Cholinesterase (Equus caballus) (P81908 whole entry): as above

[5] = molecular target: Cholinesterase (Equus caballus) (UniProt P81908); assay: Potency index, ratio of donepezil IC50 to compound IC50 for horse serum butyrylcholinesterase

Chain of Acetylcholinesterase (O42275 whole entry): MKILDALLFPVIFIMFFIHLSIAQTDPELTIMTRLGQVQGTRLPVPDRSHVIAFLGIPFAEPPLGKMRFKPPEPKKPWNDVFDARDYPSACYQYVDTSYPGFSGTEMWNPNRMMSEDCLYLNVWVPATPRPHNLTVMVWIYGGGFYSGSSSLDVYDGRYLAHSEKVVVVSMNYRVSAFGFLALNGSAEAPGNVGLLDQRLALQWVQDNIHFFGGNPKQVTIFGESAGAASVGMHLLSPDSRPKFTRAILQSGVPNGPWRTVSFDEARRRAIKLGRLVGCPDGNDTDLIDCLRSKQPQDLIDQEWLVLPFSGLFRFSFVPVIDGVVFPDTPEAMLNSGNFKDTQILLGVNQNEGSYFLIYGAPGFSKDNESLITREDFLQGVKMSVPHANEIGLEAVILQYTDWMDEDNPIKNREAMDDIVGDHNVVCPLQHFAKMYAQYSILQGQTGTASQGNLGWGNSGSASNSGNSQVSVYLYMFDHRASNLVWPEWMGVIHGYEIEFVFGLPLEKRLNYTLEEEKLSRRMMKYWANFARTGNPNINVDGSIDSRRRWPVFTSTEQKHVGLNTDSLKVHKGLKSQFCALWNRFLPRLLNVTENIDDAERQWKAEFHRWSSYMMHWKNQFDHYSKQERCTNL

| Structure (SMILES) | pIC50 (Acetylcholinesterase) | pIC50 (Cholinesterase) | pIC50 ([1]; ABTS cation radical) | A0.5 [2] | Ratio IC50 [3] | Ratio IC50 [4] | Ratio IC50 [5] | pIC50 [1] |
| --- | --- | --- | --- | --- | --- | --- | --- | --- |
| O=C(Nc1ccc(I)cc1)Nc1nc(-c2cc3cc([N+](=O)[O-])ccc3o2)cs1 | 5.26 | 5.69 | 4.20 | > 200 µM | 0.37 | 8.5 | 2.3 |  |
| O=C(Nc1ccc([N+](=O)[O-])cc1)Nc1nc(-c2cc3cc(Br)ccc3o2)cs1 | 5.32 | 5.51 | < 3.70 | 120.74 µM | 0.65 |  |  |  |
| O=C(Nc1cccc([N+](=O)[O-])c1)Nc1nc(-c2cc3cc(Br)ccc3o2)cs1 | 4.76 | 4.10 | 3.80 | > 200 µM | 4.53 |  |  |  |
| O=C(Nc1nc(-c2cc3cc(Br)ccc3o2)cs1)Nc1ccccc1[N+](=O)[O-] | 5.05 | 5.29 | 3.78 | 122.22 µM | 0.58 |  |  |  |
| O=C(Nc1nc(-c2cc3ccccc3o2)cs1)Nc1ccccc1F | 4.51 | 4.38 | 5.58 | 102.43 µM | 1.35 |  |  |  |
| COc1ccccc1NC(=O)Nc1nc(-c2cc3cc(Br)ccc3o2)cs1 | 4.10 | 3.81 | 4.11 | 92.68 µM | 1.95 |  |  |  |
| O=C(Nc1ccc(Br)cc1)Nc1nc(-c2cc3ccccc3o2)cs1 | 4.48 | 4.26 | < 3.70 | > 200 µM | 1.68 |  |  |  |
| O=C(Nc1ccc(Cl)cc1)Nc1nc(-c2cc3cc(Br)ccc3o2)cs1 | 4.65 | 4.43 | < 3.70 | > 200 µM | 1.66 |  |  |  |
| O=C(Nc1ccc(F)cc1)Nc1nc(-c2cc3cc([N+](=O)[O-])ccc3o2)cs1 | 4.39 | 4.32 | 3.91 | > 200 µM | 1.16 |  |  |  |
| O=C(Nc1ccccc1)Nc1nc(-c2cc3cc([N+](=O)[O-])ccc3o2)cs1 | 5.35 | 5.65 | 3.74 | > 200 µM | 0.51 |  |  |  |
| COc1cccc(NC(=O)Nc2nc(-c3cc4cc(Br)ccc4o3)cs2)c1 | 4.53 | 4.86 | < 3.70 | > 200 µM | 0.47 |  |  |  |
| COc1cccc(NC(=O)Nc2nc(-c3cc4ccccc4o3)cs2)c1 | 4.31 | 4.23 | 6.70 | 104.46 µM | 1.22 |  |  |  |
| Cc1ccc(NC(=O)Nc2nc(-c3cc4cc(Br)ccc4o3)cs2)cc1 | 4.49 | 5.25 | < 3.70 | > 200 µM | 0.17 |  |  |  |
| O=C(Nc1ccc(I)cc1)Nc1nc(-c2cc3ccccc3o2)cs1 | 4.67 | 4.38 | 4.21 | 133 µM | 1.93 |  |  |  |
| COc1ccc(NC(=O)Nc2nc(-c3cc4cc(Br)ccc4o3)cs2)cc1 | 4.48 | 4.51 | < 3.70 | > 200 µM | 0.95 |  |  |  |
| O=C(Nc1ccc(F)cc1)Nc1nc(-c2cc3cc(Br)ccc3o2)cs1 | 4.45 | 4.19 | < 3.70 | 146.78 µM | 1.81 |  |  |  |
| O=C(Nc1cccc(Cl)c1)Nc1nc(-c2cc3ccccc3o2)cs1 | 5.01 | 4.67 | 4.85 | > 200 µM | 2.22 |  |  |  |
| O=C(Nc1nc(-c2cc3ccccc3o2)cs1)Nc1ccccc1[N+](=O)[O-] | 4.38 | 4.10 | 4.69 | 100.33 µM | 1.91 |  |  |  |
| O=C(Nc1ccc(Cl)cc1)Nc1nc(-c2cc3cc([N+](=O)[O-])ccc3o2)cs1 | 4.51 | 4.57 | 3.93 | > 200 µM | 0.87 |  |  |  |
| Cc1ccc(NC(=O)Nc2nc(-c3cc4ccccc4o3)cs2)cc1 | 4.98 | 4.25 | 6.30 | 192.91 µM | 5.41 |  |  |  |

| Structure (SMILES) | pIC50 (Acetylcholinesterase) | pIC50 (Cholinesterase) | pIC50 ([1]; ABTS cation radical) | A0.5 [2] | Ratio IC50 [3] | Ratio IC50 [4] | Ratio IC50 [5] | pIC50 [1] |
| --- | --- | --- | --- | --- | --- | --- | --- | --- |
| O=C(Nc1cccc(Cl)c1)Nc1nc(-c2cc3cc(Br)ccc3o2)cs1 | 5.10 | 4.58 | < 3.70 | > 200 µM | 3.32 |  |  |  |
| O=C(Nc1ccc(Br)cc1)Nc1nc(-c2cc3cc(Br)ccc3o2)cs1 | 4.92 | 4.45 | < 3.70 | > 200 µM | 3 |  |  |  |
| O=C(Nc1ccc(Br)cc1)Nc1nc(-c2cc3cc([N+](=O)[O-])ccc3o2)cs1 | 4.55 | 4.46 | 3.71 | > 200 µM | 1.22 |  |  |  |
| O=C(Nc1ccc(F)cc1)Nc1nc(-c2cc3ccccc3o2)cs1 | 4.26 | 5.13 | 5.95 | 110.31 µM | 0.14 |  |  |  |
| O=C(Nc1ccc(Cl)c(Cl)c1)Nc1nc(-c2cc3ccccc3o2)cs1 | 4.28 | 4.12 | < 3.70 | > 200 µM | 1.45 |  |  |  |
| O=C(Nc1ccc([N+](=O)[O-])cc1)Nc1nc(-c2cc3cc([N+](=O)[O-])ccc3o2)cs1 | 4.60 | 4.59 | 4.00 | > 200 µM | 1.02 |  |  |  |
| O=C(Nc1cccc(F)c1)Nc1nc(-c2cc3cc(Br)ccc3o2)cs1 | 4.53 | 4.40 | < 3.70 | > 200 µM | 1.37 |  |  |  |
| O=C(Nc1ccc([N+](=O)[O-])cc1)Nc1nc(-c2cc3ccccc3o2)cs1 | 5.28 | 5.46 | 4.72 | > 200 µM | 0.66 |  |  |  |
| COc1ccc(NC(=O)Nc2nc(-c3cc4ccccc4o3)cs2)cc1 | 4.28 | 4.13 | 4.76 | 146.34 µM | 1.42 |  |  |  |
| O=C(Nc1ccccc1)Nc1nc(-c2cc3ccccc3o2)cs1 | 4.61 | 4.67 | 4.55 | 132 µM | 0.86 |  |  |  |
| O=c1c(O)c(-c2ccc(O)c(O)c2)oc2cc(O)cc(O)c12 [QUERCETIN] |  |  | 5.93 | 1.45 µM |  |  |  |  |
| O=C(Nc1cccc(F)c1)Nc1nc(-c2cc3ccccc3o2)cs1 | 4.31 | 4.75 | 5.34 | 126.52 µM | 0.37 |  |  |  |
| O=C(Nc1ccccc1)Nc1nc(-c2cc3cc(Br)ccc3o2)cs1 | 4.63 | 4.46 | < 3.70 | > 200 µM | 1.5 |  |  |  |
| O=C(Nc1nc(-c2cc3cc(Br)ccc3o2)cs1)Nc1ccccc1F | 5.41 | 5.03 | < 3.70 | > 200 µM | 2.4 |  |  |  |
| O=C(Nc1ccc(I)cc1)Nc1nc(-c2cc3cc(Br)ccc3o2)cs1 | 5.19 | 4.36 | < 3.70 | > 200 µM | 6.8 |  |  |  |
| COc1ccccc1NC(=O)Nc1nc(-c2cc3ccccc3o2)cs1 | 4.21 | 4.09 | 4.32 | > 200 µM | 1.33 |  |  |  |
| O=C(Nc1ccc(Cl)cc1)Nc1nc(-c2cc3ccccc3o2)cs1 | 4.37 | 4.41 | 4.95 | > 200 µM | 0.91 |  |  |  |
| COc1ccc(NC(=O)Nc2nc(-c3cc4cc([N+](=O)[O-])ccc4o3)cs2)cc1 | 4.47 | 4.31 | 3.92 | > 200 µM | 1.44 |  |  |  |
| O=C(Nc1cccc([N+](=O)[O-])c1)Nc1nc(-c2cc3ccccc3o2)cs1 | 4.39 | 4.57 |  | > 200 µM | 0.65 |  |  | 5.90 |
